In brackets after ≈: the same amount, converted by molar mass.
Experiments:
[1] = target: T1, Prostaglandin G/H synthase 1 (Mus musculus) (UniProt P22437); test: Inhibition of COX1-mediated PGE2 production in mouse J774 cells at 10 uM preincubated for 15 mins measured after 30 mins by radioimmunoassay relative to control; type: cell-based
T1 sequence (whole entry): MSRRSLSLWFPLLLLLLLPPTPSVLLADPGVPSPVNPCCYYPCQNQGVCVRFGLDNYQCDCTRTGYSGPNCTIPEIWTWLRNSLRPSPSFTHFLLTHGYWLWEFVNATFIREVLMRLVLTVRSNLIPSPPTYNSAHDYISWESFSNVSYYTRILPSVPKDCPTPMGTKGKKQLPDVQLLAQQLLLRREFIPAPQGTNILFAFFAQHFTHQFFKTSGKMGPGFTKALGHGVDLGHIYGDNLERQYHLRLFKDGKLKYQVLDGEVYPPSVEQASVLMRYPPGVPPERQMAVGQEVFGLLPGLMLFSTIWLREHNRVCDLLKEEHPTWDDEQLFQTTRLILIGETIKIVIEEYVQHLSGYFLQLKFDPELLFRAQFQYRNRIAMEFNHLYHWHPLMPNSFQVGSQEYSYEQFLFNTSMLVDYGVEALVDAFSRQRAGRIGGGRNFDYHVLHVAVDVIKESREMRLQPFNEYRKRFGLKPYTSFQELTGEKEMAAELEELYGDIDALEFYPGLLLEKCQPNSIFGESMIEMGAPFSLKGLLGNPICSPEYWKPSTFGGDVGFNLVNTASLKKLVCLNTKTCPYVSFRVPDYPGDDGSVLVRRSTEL
In short: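 Murine J774 macrophages in DMEM with 10% FBS, glutamine, HEPES, pyruvate and antibiotics, adhered 2 h at 37 °C in 5% CO2. Medium was refreshed, cells were pretreated with compound for 15 min, then given 15 μM arachidonic acid for 30 min at 37 °C. PGE2 in supernatant was measured by RIA as % inhibition versus control, triplicate wells, mean of three experiments.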

[2] = target: T2, Prostaglandin G/H synthase 2 (Mus musculus, UniProt Q05769); test: Inhibition of COX2-mediated PGE2 production in LPS-induced mouse J774 cells by radioimmunoassay; type: cell-based
T2 sequence (Q05769 whole entry): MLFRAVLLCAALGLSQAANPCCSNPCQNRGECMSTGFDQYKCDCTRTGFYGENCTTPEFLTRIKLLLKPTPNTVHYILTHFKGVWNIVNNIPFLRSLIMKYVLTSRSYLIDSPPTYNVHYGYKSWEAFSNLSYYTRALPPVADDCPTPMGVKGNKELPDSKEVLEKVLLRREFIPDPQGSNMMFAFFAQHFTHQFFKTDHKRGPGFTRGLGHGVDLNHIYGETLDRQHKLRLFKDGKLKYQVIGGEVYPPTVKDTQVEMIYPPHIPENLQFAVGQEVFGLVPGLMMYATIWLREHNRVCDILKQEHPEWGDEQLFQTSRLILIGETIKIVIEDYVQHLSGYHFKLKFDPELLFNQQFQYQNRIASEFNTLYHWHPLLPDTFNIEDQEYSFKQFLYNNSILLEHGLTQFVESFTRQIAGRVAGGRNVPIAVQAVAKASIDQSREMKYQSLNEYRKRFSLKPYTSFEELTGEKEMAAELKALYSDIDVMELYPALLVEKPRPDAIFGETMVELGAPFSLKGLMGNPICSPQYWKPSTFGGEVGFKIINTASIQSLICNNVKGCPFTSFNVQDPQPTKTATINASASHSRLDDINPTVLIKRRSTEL
In short: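 J774 murine macrophages stimulated 24 h with E. coli LPS (10 µg/mL) to induce COX-2, with or without compound (0.01–10 μM). Supernatant PGE2 measured by RIA; percent inhibition against controls. Triplicate wells, mean of three experiments; IC50 from sigmoidal variable-slope fit.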

[3] = test system: J774; test: Selectivity index, ratio of IC50 for COX1-mediated PGE2 production to IC50 for COX2-mediated PGE2 production in mouse J774 cells; type: cell-based
In short: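 Ratio of the COX-1 IC50 to the COX-2 IC50, both from PGE2 RIA in J774 cells. For COX-1, cells were given compound for 15 min, then 15 μM arachidonic acid for 30 min; lower concentrations (0.01–1 μM) were tested when warranted. For COX-2, cells were given LPS 10 µg/mL for 24 h with compound at 0.01–10 μM. IC50 came from a sigmoidal variable-slope fit.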

[4] = target: T3, Prostaglandin G/H synthase 1 (Mus musculus, UniProt P22437); test: Inhibition of COX1-mediated PGE2 production in mouse J774 cells preincubated for 15 mins measured after 30 mins by radioimmunoassay; type: cell-based
T3 sequence (P22437 whole entry): T1 sequence (whole entry)
In short: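 Murine J774 macrophages in DMEM/10% FBS, adhered 2 h at 37 °C. […] Supernatant PGE2 measured by RIA. Triplicate wells, mean of three experiments; IC50 by sigmoidal variable-slope fit.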

[5] = target: T4, Prostaglandin G/H synthase 2 (Mus musculus) (UniProt Q05769); test: Inhibition of COX2-mediated PGE2 production in LPS-induced mouse J774 cells by radioimmunoassay relative to control; type: cell-based; design: concentration or dose not given beside the values; conditions: concentration not given here
T4 sequence (whole entry): T2 sequence (Q05769 whole entry)
In short: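 J774 cells, cultured as for the COX-1 assay, were stimulated 24 h with E. coli LPS (10 µg/mL) to induce COX-2, with or without compound at 0.01–10 μM. Supernatant PGE2 was measured by RIA as % inhibition versus control, triplicate wells, mean of three experiments. IC50 came from a sigmoidal variable-slope dose-response fit.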

[6] = test system: Rattus norvegicus; test: Antiinflammatory activity in rat assessed as reduction of carrageenan-induced paw pressure at 40 mg/kg, po after 45 mins post carrageenan-challenge; type: functional; design: scale not given: the % may be the effect or the level left
In short: (§1)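 Rats (Sprague-Dawley or Wistar, 150-200 g) received intraplantar carrageenan 4 h before testing, then oral compound or CMC vehicle. Paw-pressure threshold read before treatment and at 15, 30, 45 and 60 min after treatment, compared with saline and carrageenan controls.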

[7] = test system: Mus musculus; test: Analgesic activity in Swiss albino mouse assessed as reduction of acetic acid-induced writhing at 84 nmol/kg, po after 5 mins; type: functional; design: scale not given: the % may be the effect or the level left
In short: (§2)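 Male Swiss albino mice (23-25 g), standard diet and water ad libitum, 23 ± 1 °C, 12 h light/dark cycle. Test compound given orally; 0.6% acetic acid (10 mL/kg) injected ip. Stretching movements counted for 10 min, beginning 5 min after administration.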

[8] = test system: Mus musculus; test: Analgesic activity in Swiss albino mouse assessed as reduction of acetic acid-induced writhing at 81.6 nmol/kg, po after 5 mins; type: functional; design: scale not given: the % may be the effect or the level left; in short: as §2
[9] = Solubility of the compound in PBS buffer at pH 7.4 by HPLC analysis; type: physicochemical
In short: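 20 mM DMSO stocks diluted 1:100 into 0.01 M PBS pH 7.4 in duplicate wells of a solubility filter plate, shaken 90 min at 300 rpm. Seven-point calibration standards from 1 to 200 μM.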

[10] = test system: Rattus norvegicus; test: Antiinflammatory activity in rat assessed as reduction of carrageenan-induced oedema in right hind paw at 40 mg/kg, po after 4 hrs post carrageenan-challenge; type: functional; design: scale not given: the % may be the effect or the level left
In short: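 Sprague-Dawley or Wistar rats (150-200 g). Carrageenan injected intraplantar; oral treatment with test compound or CMC vehicle. Right hind paw volume measured 4 h after carrageenan and compared with saline- and carrageenan-treated controls.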

[11] = test system: Mus musculus; test: Analgesic activity in Swiss albino mouse assessed as reduction of acetic acid-induced writhing at 40.8 nmol/kg, po after 5 mins; type: functional; design: scale not given: the % may be the effect or the level left; in short: as §2
[12] = Solubility of the compound in simulated gastric fluid without pepsin at pH 1.5 by HPLC analysis; type: physicochemical
In short: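 Compound from 20 mM DMSO stock diluted 1:100 into 0.05 M simulated gastric fluid without pepsin (pH 1.5 with HCl), duplicate wells on a solubility filter plate, shaken 90 min at 300 rpm. Seven-point calibration standards from 1 to 200 μM.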

[13] = test system: Rattus norvegicus; test: Antiinflammatory activity in rat assessed as reduction of carrageenan-induced paw pressure at 40 mg/kg, po after 30 mins post carrageenan-challenge; type: functional; design: scale not given: the % may be the effect or the level left; in short: as §1
[14] = test system: Rattus norvegicus; test: Antiinflammatory activity in rat assessed as reduction of carrageenan-induced paw pressure at 40 mg/kg, po after 60 mins post carrageenan-challenge; type: functional; design: scale not given: the % may be the effect or the level left; in short: as §1
[15] = test system: Rattus norvegicus; test: Antiinflammatory activity in rat assessed as reduction of carrageenan-induced paw pressure at 40 mg/kg, po after 15 mins post carrageenan-challenge; type: functional; design: scale not given: the % may be the effect or the level left; in short: as §1
[16] = test system: Aorta; test: Vasorelaxant activity in Wistar rat endothelium-denuded thoracic aortic ring assessed as inhibition of KCl-induced contractile tone in presence of guanylate cyclase inhibitor ODQ; type: functional, tissue-based
In short: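 Male normotensive Wistar rats (250–350 g); thoracic aortic rings, endothelium removed by rubbing, removal confirmed by <10% relaxation to ACh (10 µM) in KCl (30 mM)-contracted rings. ODQ 1 µM incubated after confirmation; rings contracted with KCl 30 mM, then 3-fold increasing compound concentrations (1 nM–10 µM). Isometric tension; pIC50 from half reduction of KCl tone; mean ± SE, 6–10 experiments.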

[17] = test system: Mus musculus; test: Analgesic activity in Swiss albino mouse assessed as reduction of acetic acid-induced writhing at 71.8 nmol/kg, po after 5 mins; type: functional; design: scale not given: the % may be the effect or the level left; in short: as §2
[18] = test system: Mus musculus; test: Analgesic activity in Swiss albino mouse assessed as reduction of acetic acid-induced writhing at 35.9 nmol/kg, po after 5 mins; type: functional; design: scale not given: the % may be the effect or the level left; in short: as §2

| SMILES | inhibition [1] [%] | IC50 [2] [nM] | Ratio IC50 [3] | IC50 [4] [nM] | inhibition [5] [%] | Activity [6] [%] | Activity [7] [%] | Activity [8] [%] | solubility [9] [µM] | Activity [10] [%] | Activity [11] [%] | solubility [12] [µM] | Activity [13] [%] | Activity [14] [%] | Activity [15] [%] | IC50 [16] [nM] | Activity [17] [%] | Activity [18] [%] |
| --- | --- | --- | --- | --- | --- | --- | --- | --- | --- | --- | --- | --- | --- | --- | --- | --- | --- | --- |
| Cc1c(C(N)C(=O)OCCCO)cc(-c2ccc(S(C)(=O)=O)cc2)n1-c1ccc(F)cc1 (centres undefined) | 23 | 760 | > 13.2 | > 10000 | 100 |  |  |  |  |  |  |  |  |  |  |  |  |  |
| Cc1c(CC(=O)OCCCO[N+](=O)[O-])cc(-c2ccc(S(C)(=O)=O)cc2)n1-c1cccc(F)c1 |  |  |  |  |  | 40 | 71.2 | 26.4 | 1.1 (≈ 0.54 µg/mL) | 35 | 23.3 | < 1 | 41 | 17 | 40 |  |  |  |
| Cc1c(C(N)C(=O)OCCCO[N+](=O)[O-])cc(-c2ccc(S(C)(=O)=O)cc2)n1-c1cccc(F)c1 (centres undefined) | 5 | 1510 | > 6.62 | > 10000 | 100 |  |  |  |  |  |  |  |  |  |  |  |  |  |
| Cc1c(C(N)C(=O)OCCCCO[N+](=O)[O-])cc(-c2ccc(S(C)(=O)=O)cc2)n1-c1cccc(F)c1 (centres undefined) | 15 | 1410 | > 7.09 | > 10000 | 59 |  |  |  |  |  |  |  |  |  |  |  |  |  |
| Cc1c(C(N)C(=O)OCCCCO[N+](=O)[O-])cc(-c2ccc(S(C)(=O)=O)cc2)n1-c1ccc(F)cc1 (centres undefined) | 1 |  | > 10 | > 10000 | 82 |  |  |  | 70.8 (≈ 36.8 µg/mL) |  |  | > 200 |  |  |  | 1550 | 40.7 | 26.9 |
